GPR7 antag: GPR7 receptor antagonists, primary screen, cell-based, fluorescence, single concentration; GPR7-expressing cells, fluorescence antagonist assay; inhibition, % at 4.4 µM; 290,000 compounds, 1.1% hits; Neuropeptides B/W receptor type 1 (Homo sapiens), P48145; in the data active = inhibition above about 16%, passing the limit was not always enough;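 note: cells stimulated with the agonist NPW; 0% = agonist with vehicle and 100% = vehicle without agonist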
Target sequence (P48145 whole entry, looked up): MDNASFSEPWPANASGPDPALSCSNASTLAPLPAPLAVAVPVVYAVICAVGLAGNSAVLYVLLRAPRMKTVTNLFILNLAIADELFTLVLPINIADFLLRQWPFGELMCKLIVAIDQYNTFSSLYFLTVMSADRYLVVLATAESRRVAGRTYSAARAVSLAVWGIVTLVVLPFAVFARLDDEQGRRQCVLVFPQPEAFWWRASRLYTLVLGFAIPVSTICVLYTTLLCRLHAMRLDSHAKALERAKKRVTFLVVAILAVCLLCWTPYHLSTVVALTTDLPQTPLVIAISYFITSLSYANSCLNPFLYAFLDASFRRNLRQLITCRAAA
TAAR1 agonist: human TAAR1 agonists, primary screen, Fluo-8 calcium fluorescence, CHO RD-HGA16 cells; Trace amine-associated receptor 1 (Homo sapiens), Q96RJ0; AID 624467, 2012; vehicle wells 0%, saturating PEA agonist 100%; 360,000 compounds, 0.99% hits; activation, % at 3 µM;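 active = activation above the mean activation of all test compounds in the run plus 3 SD, cut at about 38% in these data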
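Signal – calcium-sensitive Fluo-8 signal, excitation 470-495, emission 515-575 nm · System – RD-HGA16 (CHO) cells co-expressing Gα16 and hTAAR1 · Incubation – 17-24 h seeding, 75 min 37 °C dye, 30 min RT · Compound dosing – 3 µM single concentration · Repeats – no replicates (n 1)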
OX1R antag-1: antagonists of human orexin 1 receptor (OX1R) | Orexin/Hypocretin receptor type 1 (Homo sapiens), O43613 | 330,000 compounds, 1.8% hits | inhibition, % at 6.6 µM | OX1R-expressing cells, FRET antagonist read-out; in the data active = inhibition mostly above about 38%, no sharp cut-off; inactive = mostly below about 40%;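 note: 0% = agonist challenge alone and 100% = reference antagonist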
Target sequence (O43613 whole entry, looked up): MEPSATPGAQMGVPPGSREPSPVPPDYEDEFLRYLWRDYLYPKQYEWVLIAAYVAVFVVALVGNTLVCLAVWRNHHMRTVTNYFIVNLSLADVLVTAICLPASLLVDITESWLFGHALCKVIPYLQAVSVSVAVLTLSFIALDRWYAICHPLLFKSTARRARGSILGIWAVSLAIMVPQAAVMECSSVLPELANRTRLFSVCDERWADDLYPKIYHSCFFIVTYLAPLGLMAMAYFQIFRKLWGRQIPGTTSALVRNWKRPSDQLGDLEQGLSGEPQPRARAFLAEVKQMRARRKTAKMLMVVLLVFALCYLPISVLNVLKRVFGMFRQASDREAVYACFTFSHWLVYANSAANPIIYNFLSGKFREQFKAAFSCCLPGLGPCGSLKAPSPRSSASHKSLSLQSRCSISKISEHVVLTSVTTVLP
OX1R antag-2: OX1R (HCRTR1) antagonists, primary screen, fluorescence, CHO/OX1R cells, Fluo-8 calcium, orexin A; 330,000 compounds, 0.43% hits; Fluo-8 calcium fluorescence; inhibition, % at 5 µM;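 active = inhibition above its plate's threshold, mean inhibition of all tested compounds on the plate plus 3 SD, cut at about 37% in these data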;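 note: 0% = orexin A challenge wells and 100% = SB-334867-A antagonist wells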
CHO parental Ca: ATP-evoked calcium signal inhibitors, parental CHO, primary screen, counter-screen for OX1R antagonist project, cell-based, fluorescence, Fluo-8 calcium dye; parental CHO-K1, ATP-induced calcium, Fluo-8 fluorescence; inhibition, % at 5.6 µM; 330,000 compounds, 0.63% hits; AID 463079, 2010;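 active = inhibition above that plate's mean sample inhibition plus 3 SD, cut at about 26% in these data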;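 note: 0% = ATP-challenged DMSO wells and 100% = DMSO wells without ATP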
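test system = CHO parental line | reagent = ATP stimulus | measured by = intracellular calcium via Fluo-8 no-wash fluorescent dye | control set = ATP and no-ATP DMSO wells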
TAAR1 antagonist: human TAAR1 antagonists, primary screen, Fluo-8 calcium fluorescence, CHO RD-HGA16 cells | Trace amine-associated receptor 1 (Homo sapiens), Q96RJ0 | antagonist | inhibition, % at 3 µM | 360,000 compounds, 1.5% hits | AID 624466, 2012;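 active = inhibition above a per-plate cutoff, the mean inhibition of test compounds on that plate plus 3 SD, cut at about 49% in these data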;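 note: 0% = DMSO plus EC80 beta-PEA response and 100% = DMSO alone without agonist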
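Assay system: RD-HGA16 CHO cells with stable hTAAR1 and Gα16 / Reagent: EC80 β-phenethylamine stimulus / Doses: 3 µM, single point / Timing: dye loading 75 min at 37 °C, then 30 min room temperature / Measured by: Fluo-8 intracellular calcium dye fluorescence, real-time kinetic reads / Controls: vehicle wells and EC80 agonist wells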
GPR7 antag conf: GPR7 receptor antagonists, confirmation, cell-based, fluorescence, single concentration; shares compounds with GPR7 antag; GPR7-expressing cells, calcium fluorescence antagonist mode; inhibition, % at 4.4 µM; 2,400 compounds, 52% hits; AID 1952, 2009; in the data active = inhibition above about 24%;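 note: stimulated with the GPR7 agonist NPW; 0% = agonist plus vehicle and 100% = vehicle alone without agonist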
MCHR1 antagonist: MCHR1 antagonists in cells, counter-screen for GPR7 antagonist project, cell-based, fluorescence, human; shares compounds with GPR7 antag; MCHR1-expressing cells, fluorescence antagonist assay; inhibition, % at 4.4 µM; 2,400 compounds, 62% hits; in the data active = inhibition above about 22%;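 note: 0% = vehicle with agonist and 100% = vehicle without agonist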
An asterisk follows results filed as active; x = not tested or not shown. Only some compounds are listed: those with a hit (about 4.6% of all), similar ones and a draw of the others.

SMILES	GPR7 antag	TAAR1 agonist	OX1R antag-1	OX1R antag-2	CHO parental Ca	TAAR1 antagonist	GPR7 antag conf	MCHR1 antagonist
CC(C)NC(=O)Nc1cccc2c1O[C@H](CN(C)S(=O)(=O)c1ccccc1)[C@@H](C)CN([C@H](C)CO)C2=O	x	1.1	15.9	-23.0	-16.5	1.5	x	x
COc1ccc(Nc2sc(C(=O)Nc3cccc(Cl)c3)c(N)c2C(=O)Nc2ccccc2OC)cc1	50.3*	x	-0.1	50.7*	47.5*	x	77.4*	86.0*
CCCCCOC(=O)c1c(N)n(CCOC)c2nc3ccccc3nc12	-5.9	11.2	32.7	-31.8	-8.2	-15.9	x	x
Cn1c(=O)c(C(=O)NCCO)c(O)c2ccccc21	-12.4	10.2	17.2	-10.3	0.6	7.1	x	x
COc1ccccc1N(C)S(=O)(=O)c1ccc(C(=O)N(C)Cc2cccc(OC)c2OC)cc1	x	4.8	x	x	x	31.1	x	x
CCn1cc(C(=O)N2CCN(c3ccc(OC)cc3)CC2)c2cc(OC)c(OC)cc2c1=O	38.6*	6.6	7.8	-6.0	-24.8	-18.7	-14.4	-8.1
CN1CCN(C2Cc3ccc(F)cc3Sc3cc(F)c(Cl)cc32)CC1 (configuration not stated)	x	15.1	7.4	9.8	6.8	6.6	x	x
O=[N+]([O-])c1ccc(N2CCN(c3ccc(F)cc3)CC2)nc1	46.9*	2.3	2.1	0.7	3.1	-7.4	45.0*	55.6*
O=C(C1COc2ccccc2O1)N1CCCCC1 (configuration not stated)	x	1.0	8.4	1.2	-5.5	-0.7	x	x
CC(C)OC(=O)CSc1nnc(CNc2ccc(Cl)cc2)n1Cc1ccccc1	26.5*	14.9	50.4	53.3*	55.0*	29.4	23.8*	51.3*
O=C(/C=C/c1ccc(Cl)cc1)c1cccnc1	28.6*	4.7	37.9	-32.4	-27.0	2.3	50.8*	78.3*
O=C(CCCC1=NS(=O)(=O)c2ccccc2N1)N1CCN(c2ccccc2)CC1	-17.1	14.2	5.2	-3.2	-21.9	15.4	x	x
O=C(Cc1ccc([N+](=O)[O-])cc1)Nc1cccc(C(F)(F)F)c1	39.0*	11.3	24.5	-7.4	28.0*	17.7	29.9*	56.7*
CC(NCCC(c1ccccc1)c1ccccc1)c1ccccc1 (configuration not stated)	28.1*	19.9	15.6	-24.2	-0.1	26.6	50.8*	54.6*
COc1ccc(S(=O)(=O)CC2(O)CCN(C(=O)C(C)(C)C)CC2)cc1	-8.1	1.3	12.8	-15.8	2.1	2.9	x	x
CCCCNc1nc2cccnc2s1	-7.5	11.0	15.2	-16.1	-23.5	2.6	x	x
Cc1cc(C)c(S(=O)(=O)NCC2CCC(C(=O)NCCCN3CCOCC3)CC2)c(C)c1 (configuration not stated)	21.7*	20.9	x	x	x	-13.5	12.3	7.2
CCOC(=O)C1CCN(c2ncnc3c2nnn3Cc2ccccc2Cl)CC1	21.6*	0.6	26.3	-15.2	-20.1	-34.1	26.5*	28.6*
N=c1c(C(=O)NC2CCCCC2)cc2c(=O)n3ccccc3nc2n1CCc1ccccc1	31.8*	5.4	31.2	-1.0	-4.5	-8.8	39.2*	24.5*
Cc1ccc(NC(=O)c2cccs2)cc1NC(=O)c1ccco1	-5.9	1.8	3.4	-22.6	-12.8	3.1	x	x
CC1(C)CC(=O)c2c(O)cc(OCC(=O)Nc3ccc(S(N)(=O)=O)cc3)cc2O1	-3.9	3.0	4.5	-8.4	-7.8	-0.5	x	x
CC(C)(C(=O)c1ccccc1)/[N+]([O-])=C/c1ccc(Br)cc1	-9.6	x	3.7	-9.2	-9.6	x	x	x
COc1cc(=O)n(C)c2ccccc12	3.8	3.4	0.9	-5.6	10.6	-20.9	x	x
COc1cccc(C2=Nn3c(nnc3-c3ccccc3O)SC2)c1	13.9	0.2	15.4	-15.6	-11.4	4.7	x	x
COc1ccc(CN(C)CC(O)COC(c2ccc(OC)cc2)c2ccc(OC)cc2)cc1 (configuration not stated)	28.2*	14.8	4.4	12.3	8.0	3.2	41.9*	30.6*
SMILES	GPR7 antag	TAAR1 agonist	OX1R antag-1	OX1R antag-2	CHO parental Ca	TAAR1 antagonist	GPR7 antag conf	MCHR1 antagonist
COc1cccc(CNCCc2c[nH]c3ccccc23)c1OCc1ccccc1	56.1*	19.3	5.8	10.1	17.9	53.9*	59.9*	67.2*
O=S(=O)(c1ccccc1F)N1CCc2ccccc2C1	-9.1	3.2	14.5	-21.8	3.5	-13.8	x	x
O=C(NC1CCCCC1)C(c1ccccc1F)N(C(=O)c1csnn1)C1CCCC1 (configuration not stated)	22.6*	5.7	23.8	-27.7	-22.3	4.4	17.4	19.4
Cc1ccccc1NC1=C(Cl)C(=O)OC1OC(=O)c1ccccc1C (configuration not stated)	52.0*	6.4	25.2	2.8	61.2*	40.8	20.0	58.9*
CCOC(=O)C1CCN(S(=O)(=O)c2c(Cl)ccc3nonc23)CC1	44.4*	3.7	88.6*	8.9	14.0	-4.8	56.5*	46.3*
O=C(/C(=C/O)N=Nc1ccccc1)c1cccs1	-9.5	1.6	38.0	-31.0	-27.6	0.9	x	x
O=C(COc1ncnc2ccccc12)Nc1cccc([N+](=O)[O-])c1	4.5	0.1	14.4	2.2	-1.3	-5.2	x	x
CC(C)CC(=O)NC(Nc1ccc([N+](=O)[O-])cc1)C(Cl)(Cl)Cl (configuration not stated)	25.6*	15.7	15.3	-6.0	-2.9	6.8	13.7	45.4*
COc1ccc(OC(C)c2ccc(C#N)c(=O)[nH]2)cc1 (configuration not stated)	-4.3	3.7	7.7	-1.4	1.1	-9.0	x	x
CCOC(=O)c1cn[nH]c1NC(=S)Nc1ccc(OC)cc1	29.9*	0.2	12.0	-17.2	-8.8	-22.2	25.8*	21.0
COc1ccc(CNC(=O)N2CCc3ccccc3C2)cc1Cl	15.2	3.3	12.2	-28.3	-27.6	-1.7	x	x
Cc1nn(C(=O)CCC(=O)NCc2ccccc2Cl)c2ccccc12	-10.5	-0.8	11.1	-10.0	-9.0	5.5	x	x
CC1CC(C)(C)CC2(C1)NC(=O)N(CC(=O)Nc1ccc3[nH]c(=O)[nH]c3c1)C2=O (configuration not stated)	x	1.4	2.5	2.8	-3.8	-16.4	x	x

Screening results from PubChem BioAssay.
